A selection: hits, their analogues and other compounds. The true share with any hit is near 5.9%.
T cruzi growth – blocks T. cruzi growth in NIH3T3 culture | actives 5.9% (n = 77,000) | inhibition, % at 8.34 µM | AID 624255 | T. cruzi beta-gal in NIH3T3, GalScreen luminescence, 90 h;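 active means mean inhibition above about 93%, with at least 55% of replicates each passing it, limit read from the data, passing the limit was not always enough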
Pf Dd2 inh – blocks growth of Plasmodium falciparum Dd2 parasites; actives 2.3% (n = 94,000); P. falciparum Dd2 growth, SYBR Green, 72 h; active compounds read low; AID 1159554; activity change, % at 10 µM; in the data active means activity change below about -80%
IDH1 R132H inh – blocks human IDH1 R132H reductase activity. O75874. diaphorase/resazurin fluorescence, 60 min. inhibition, % at 10 µM. actives 0.18% (n = 70,000). AID 624101; in the data active means inhibition above about 34%;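 further: 0% = DMSO and 100% = no enzyme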
KDM4C inh – inhibitors of human demethylase GASC-1 KDM4C | GST-KDM4C 2-372, H3K9me3 peptide, LANCE TR-FRET | inhibition, % at 12.5 µM | actives 0.15% (n = 96,000) | Q9H3R0;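 active means mean replicate inhibition above about 25%, with at least 55% of replicates also reaching it, limit read from the data, passing the limit was not always enough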
Target sequence (Q9H3R0 2-372 limits assumed): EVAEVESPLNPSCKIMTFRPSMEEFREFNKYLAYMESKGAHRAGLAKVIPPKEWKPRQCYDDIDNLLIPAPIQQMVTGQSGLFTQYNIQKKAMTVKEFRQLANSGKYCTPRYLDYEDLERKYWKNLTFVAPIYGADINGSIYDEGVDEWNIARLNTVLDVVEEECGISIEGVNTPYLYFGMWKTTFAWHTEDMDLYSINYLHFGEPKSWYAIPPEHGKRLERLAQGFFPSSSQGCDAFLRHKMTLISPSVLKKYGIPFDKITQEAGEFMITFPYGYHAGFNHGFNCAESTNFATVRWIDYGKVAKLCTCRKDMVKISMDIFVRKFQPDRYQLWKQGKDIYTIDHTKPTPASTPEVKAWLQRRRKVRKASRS
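reagent = H3K9me3 peptide substrate, Fe(II), 2-oxoglutarate | system = GST-tagged GASC-1 (JMJD2C) catalytic fragment, aa 2-372 | amount = enzyme final amount 10 nM | read-out = Fall in 671/618 emission ratio as inhibition | medium = HEPES buffer, pH 7.5, plus ascorbate | schedule = 30 min reaction, 60 min detection, RT | measured by = LANCE TR-FRET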
Numbers without * were called inactive; ? = inconclusive; . = not tested or not shown.

SMILES | T cruzi growth | Pf Dd2 inh | IDH1 R132H inh | KDM4C inh
C[C@@H]1CN([C@H](C)CO)S(=O)(=O)c2ccc(-c3ccncc3)cc2O[C@@H]1CN(C)S(=O)(=O)c1ccccc1F | . | -30 | 0 | 1
N#C[C@@H]1[C@H](c2ccc(-c3cccnc3)cc2)[C@H](CO)N1C(=O)C1CCC1 | 42 | 5 | . | 2
Cn1c(SCC(=O)Nc2cccc(Br)c2)nnc1-c1ccc(Cl)cc1 | . | . | 0 | .
COc1ccc(S(=O)(=O)N(C)C[C@H]2OCCCC[C@H](C)Oc3ccc(NC(=O)c4ccccc4)cc3C(=O)N([C@H](C)CO)C[C@@H]2C)cc1 | 89 | -71 | 0 | 0
COc1ccc(C#Cc2ccc3c(c2)O[C@@H](CN(C)S(=O)(=O)c2ccccc2F)[C@H](C)CN([C@@H](C)CO)S3(=O)=O)cc1 | . | -82* | 0 | -6
COc1ccc(NC(=O)Nc2cccc3c2O[C@H](CN(C)Cc2ccc(-c4ccccc4)cc2)[C@@H](C)CN([C@@H](C)CO)C3=O)cc1 | . | -86* | 0 | 2
C[C@H]1CCCCO[C@H](CN(C)CC2CC2)[C@@H](C)CN([C@@H](C)CO)C(=O)c2cc(NC(=O)Nc3ccc(C(F)(F)F)cc3)ccc2O1 | 50 | -85* | . | .
CC(C)CC#Cc1ccc([C@@H]2[C@H](CO)N3CCCCN(S(=O)(=O)Cc4ccccc4)C[C@@H]23)cc1 | 93 | -84* | . | -2
O=C(O)C[C@@H]1C[C@@H]2c3cc(NC(=O)CC4CC4)ccc3O[C@@H]2[C@@H](CO)O1 | -6 | -2 | 60* | 38*
C[C@H]1CN([C@@H](C)CO)C(=O)c2cc(NC(=O)CCC(F)(F)F)ccc2O[C@@H]1CN(C)Cc1ccc(C(=O)Nc2ccccc2N)cc1 | . | -86* | 0 | 0
CC(C)C#Cc1ccc2c(c1)O[C@H](CN(C)C(=O)c1ccccc1)[C@@H](C)CN([C@@H](C)CO)S2(=O)=O | 85 | -61 | -1 | -1
C[C@@H]1CN([C@H](C)CO)C(=O)c2cc(NC(=O)Nc3ccccc3)ccc2O[C@@H](C)CCCCO[C@@H]1CN(C)S(=O)(=O)c1ccc(Cl)cc1 | 38 | -86* | 3 | 0
O=C(O)C[C@@H]1C[C@@H]2c3cc(NC(=O)CC4CC4)ccc3O[C@@H]2[C@H](CO)O1 | -18 | 1 | -1 | 1
CCC(=O)N1CCC2(CC1)CN(Cc1ccc(Cl)cc1)[C@H](CO)c1[nH]c3cc(OC)ccc3c12 | . | -88* | . | -2
COc1ccc(S(=O)(=O)N(C)C[C@H]2OCCCC[C@H](C)Oc3ccc(NC(=O)Nc4cccc5ccccc45)cc3C(=O)N([C@H](C)CO)C[C@H]2C)cc1 | 80 | -86* | . | -4
CC(C)(C)c1ccc(S(=O)(=O)/C=C/C#N)cc1 | . | . | 82* | .
COc1cccc(-c2ccc3c(c2)[C@@H]2[C@@H](CCN2S(=O)(=O)c2cn(C)cn2)[C@H](CO)N3)c1 | 65 | -82* | . | -2
C[C@@H]1CN([C@H](C)CO)C(=O)c2cc(NC(=O)Nc3ccc4c(c3)OCO4)ccc2O[C@@H](C)CCCCO[C@H]1CN(C)Cc1ccc(Cl)c(Cl)c1 | 96 | -89* | . | -4
C[C@@H]1CN([C@@H](C)CO)C(=O)Cc2cc(NC(=O)Nc3ccc(C(F)(F)F)cc3)ccc2O[C@H]1CN(C)CC1CCCCC1 | -25 | -87* | 0 | -3
COc1ccc(OC)c(NC(=O)c2ccc(C)c(S(=O)(=O)Nc3ccc(C)cc3)c2)c1 | . | . | 0 | .
CCn1c(SCC(=O)Nc2sc3c(c2C#N)CCC(C(C)(C)C)C3)nnc1-c1cccc(C)c1 (stereo not given) | . | . | 0 | .
O=C(c1ccc(F)cc1)N1CC(=O)N2[C@H](C1)[C@@H](c1ccc(-c3cccnc3)cc1)[C@@H]2CO | . | -89* | . | -1
CO[C@@H]1CN(C)C(=O)c2ccc(NC(=O)C3CCC3)cc2OC[C@@H](C)N(CC2CCCCC2)C[C@H]1C | . | -83* | . | 2
Cc1cc(C)c(NC(=O)C(C)N(c2ccccc2)S(C)(=O)=O)c(C)c1 (stereo not given) | . | . | 0 | .
Cc1noc(C)c1S(=O)(=O)N(C)C[C@H]1OCCCC[C@H](C)Oc2ccc(NC(=O)c3ccccc3)cc2C(=O)N([C@@H](C)CO)C[C@@H]1C | 67 | -86* | . | -2
SMILES | T cruzi growth | Pf Dd2 inh | IDH1 R132H inh | KDM4C inh
COc1ccc(CN(C)C[C@@H]2OCCCC[C@H](C)Oc3ccc(NC(=O)Nc4ccc(C(F)(F)F)cc4)cc3C(=O)N([C@@H](C)CO)C[C@@H]2C)cc1 | 96 | -87* | . | .
COc1ccc(NC(=O)CSc2nnc(-c3ccncc3)o2)cc1 | . | . | 0 | .
COc1ccc(S(=O)(=O)N(C)C[C@@H]2OCCCC[C@H](C)Oc3ccc(NC(=O)Nc4cccc5ccccc45)cc3C(=O)N([C@@H](C)CO)C[C@H]2C)cc1 | 18 | -89* | 1 | -2
C[C@H]1CCCCO[C@H](CN(C)C(=O)Nc2cccc3ccccc23)[C@@H](C)CN([C@@H](C)CO)C(=O)c2cc(NC(=O)C3CCCCC3)ccc2O1 | 97 | -86* | -1 | -6
C[C@@H]1CN([C@@H](C)CO)C(=O)c2cccc(NC(=O)Nc3ccc(C(F)(F)F)cc3)c2O[C@@H]1CN(C)S(=O)(=O)c1ccc(Cl)cc1 | 107* | -67 | 0 | 3
COc1ccccc1NC(=O)N1CCCCN2[C@@H](CO)[C@H](c3ccc(C#CC4CCCC4)cc3)[C@@H]2C1 | -3 | -83* | . | -1
C[C@H](NC(=O)C[C@@H]1C[C@H]2c3cc(NC(=O)NC4CCCCC4)ccc3O[C@H]2[C@@H](CO)O1)c1ccccc1 | 16 | 2 | 0 | 32*
COc1ccc(CNC(=O)CCn2c(=O)c3sccc3n(Cc3cc(C)ccc3C)c2=O)cc1 | . | . | 0 | .
COc1ccc(S(=O)(=O)N(C)C[C@@H]2Oc3cc(-c4cccc(F)c4)ccc3S(=O)(=O)N([C@@H](C)CO)C[C@H]2C)cc1 | . | ? | 3 | 3
CCOC(=O)c1ccc(NC(=O)C2CC(C)=C(C)CC2C(=O)O)cc1 (stereo not given) | . | . | 6 | .
CCCC#Cc1ccc([C@@H]2[C@@H](CO)N(C(=O)C3CCCCC3)[C@H]2C#N)cc1 | 89 | -34 | . | -1
CS(=O)(=O)N1[C@H](C#N)[C@H](c2ccccc2-c2ccccc2)[C@@H]1CO | . | -27 | . | -2
C[C@@H]1CN([C@@H](C)CO)C(=O)c2cccc(NC(=O)CCCCCC(=O)Nc3ccccc3N)c2O[C@@H]1CN(C)C(=O)NC1CCCCC1 | . | -86* | 0 | 0
COC(=O)c1sc(C(C)(C)C)cc1CS(=O)(=O)c1cc(C)c(Cl)cc1C | . | . | -2 | .
C[C@H](CO)N1C[C@H](C)[C@H](CN(C)Cc2ccc(C(=O)Nc3ccccc3N)cc2)Oc2ccc(NC(=O)Cc3ccccc3)cc2C1=O | . | -84* | 1 | 6
Cc1sc2ncnc(NCCOCCO)c2c1C | . | . | 0 | .
COc1ccccc1NC(=O)N1CCCCN2[C@H](CO)[C@H](c3ccc(C#Cc4ccccc4)cc3)[C@@H]2C1 | 78 | ? | . | -2
COc1ccc(-n2c(SCC(=O)Nc3ccc(Cl)cc3Cl)nnc2-c2ccccc2)cc1 | . | . | 0 | .
O=C(NC(Cc1ccccc1)C(=O)OCc1cnc(-c2ccccc2)o1)c1ccccc1 (stereo not given) | . | . | 0 | .
O=C(CSc1nnc(-c2cccnc2)n1-c1ccccc1)Nc1cc(C(F)(F)F)ccc1Cl | . | . | 0 | .
COc1ccc(S(=O)(=O)N(C)CC(=O)Nc2ccc(Br)cc2F)cc1Cl | . | . | -1 | .

Bioassay records deposited in PubChem BioAssay by Broad Institute.
